ChEMBL document CHEMBL1145449, “Isolation, structures, and structure - cytotoxic activity relationships of withanolides and physalins from Physalis angulata” (J Nat Prod, 2007)
≈ marks a conversion by molar mass, not a printed value.

What was measured:
Type in all cases: functional, cell-based
1A9 = experiment: Antitumor activity against human 1A9 cells
Method in brief: (§1)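 SRB growth assay. Stock cultures grown in T-25 flasks in RPMI-1640 with […], 0.25% sodium bicarbonate, 10% FBS and 100 µg/mL kanamycin. Freshly trypsinized cells seeded at 1500-7500 per well, compounds added from DMSO-diluted stock, 3 days culture. Attached cells fixed with cold 50% TCA, stained with 0.4% SRB, bound dye solubilized, absorbance read at 562 nm. EC50 = concentration reducing growth 50%, mean of at least three independent determinations.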

LNCaP = experiment: Antitumor activity against human LNCAP cells; method in brief: as §1
HCT-116 = experiment: Antitumor activity against human HCT116 cells; method in brief: as §1
DU-145 = experiment: Antitumor activity against human DU145 cells; method in brief: as §1
A-431 = experiment: Antitumor activity against human A431 cells; method in brief: as §1
ZR-75-1 = experiment: Antitumor activity against human ZR751 cells; method in brief: as §1
PC-3 = experiment: Antitumor activity against human PC3 cells; method in brief: as §1
[1] = Antitumor activity against human KB-VIN cells; conditions: KBVIN; method in brief: as §1
HCT-8 = experiment: Antitumor activity against human HCT8 cells; method in brief: as §1
A549 = experiment: Antitumor activity against human A549 cells; method in brief: as §1
KB = experiment: Antitumor activity against human KB cells; method in brief: as §1

| Compound | EC50 (1A9) | EC50 (LNCaP) | EC50 (HCT-116) | EC50 (DU-145) | EC50 (A-431) | EC50 (ZR-75-1) | EC50 (PC-3) | EC50 [1] | EC50 (HCT-8) | EC50 (A549) | EC50 (KB) |
| --- | --- | --- | --- | --- | --- | --- | --- | --- | --- | --- | --- |
| CC1=C(C)C(=O)OC([C@](C)(O)[C@]2(O)C[C@H](O)[C@@]3(O)[C@@H]4C[C@H]5O[C@]56[C@@H](O)C=CC(=O)[C@]6(C)[C@H]4CC[C@@]32C)C1 (stereo partly specified) [WITHANGULATIN B] | 0.2 µg/mL (≈ 0.386 µM) | 0.2 µg/mL (≈ 0.386 µM) | 0.4 µg/mL (≈ 0.771 µM) | 1.3 µg/mL (≈ 2.51 µM) | – | – | – | – | – | – | – |
| C[C@@]12C[C@H]3OC(=O)[C@@H]1CO[C@@]14O[C@]5(C2C1=O)[C@@](O)(CC[C@H]1[C@H]4C[C@@H]2O[C@@]24CC=CC(=O)[C@]14C)C(=O)O[C@@]35C [PHYSALIN J] | – | – | – | – | 17 µg/mL (≈ 32.3 µM) | – | – | – | – | – | – |
| CO[C@H]1C[C@@](O)([C@@](C)(O)C2CC(C)=C(C)C(=O)O2)[C@@]2(C)CC[C@H]3[C@@H](C[C@H]4O[C@]45[C@@H](O)CCC(=O)[C@]35C)[C@]12O (stereo partly specified) [WITHANGULATIN C] | 6.5 µg/mL (≈ 12.2 µM) | 13.9 µg/mL (≈ 26 µM) | 11.4 µg/mL (≈ 21.3 µM) | – | – | – | – | – | – | – | – |
| C[C@@]12C[C@H]3OC(=O)[C@@H]1CO[C@@]14O[C@]5([C@H]2C1=O)[C@@](O)(CC[C@H]1[C@H]4C[C@@H](O)[C@@]2(O)CC=CC(=O)[C@]12C)C(=O)O[C@@]35C [PHYSALIN D] | – | 1.3 µg/mL (≈ 2.39 µM) | – | – | 1.4 µg/mL (≈ 2.57 µM) | 0.4 µg/mL (≈ 0.735 µM) | 1.6 µg/mL (≈ 2.94 µM) | 7 µg/mL (≈ 12.9 µM) | 1.2 µg/mL (≈ 2.2 µM) | 1.6 µg/mL (≈ 2.94 µM) | 1.2 µg/mL (≈ 2.2 µM) |
| CO[C@@H]1CC(=O)[C@@]2(C)[C@@H](CC[C@@H]3[C@@H]2CC[C@@]2(O)C(=O)O[C@@]4(C)[C@H]5C[C@@]6(C)C7C(=O)[C@@]3(OC[C@H]6C(=O)O5)O[C@]724)C1 [PHYSALIN W] | 9.2 µg/mL (≈ 16.9 µM) | – | – | – | – | – | – | – | – | – | – |
| C[C@]12C(=O)C=CCC1=CC[C@@H]1[C@@H]2CC[C@]2(O)C(=O)O[C@@]3(C)[C@H]4C[C@]5(C)[C@@H](CO[C@@]16O[C@@]32[C@H]5C6=O)C(=O)O4 [PHYSALIN B] | – | 5.3 µg/mL (≈ 10.4 µM) | – | – | 1.8 µg/mL (≈ 3.53 µM) | 2.6 µg/mL (≈ 5.09 µM) | 0.9 µg/mL (≈ 1.76 µM) | 1.3 µg/mL (≈ 2.55 µM) | 1.5 µg/mL (≈ 2.94 µM) | 5.9 µg/mL (≈ 11.6 µM) | 3 µg/mL (≈ 5.88 µM) |
| CC1=C(C)C(=O)OC([C@](C)(O)[C@]2(O)[C@@H](O)C[C@@]3(O)[C@@H]4C[C@@H](O)[C@@]5(O)[C@@H](O)C=CC(=O)[C@]5(C)[C@H]4CC[C@]23C)C1 (stereo partly specified) [WITHANGULATIN G] | 18.8 µg/mL (≈ 35 µM) | 13.4 µg/mL (≈ 25 µM) | – | – | – | – | – | – | – | – | – |
| CO[C@H]1CC(=O)[C@]2(C)[C@H]3CC[C@]4(C)[C@](O)([C@@](C)(O)C5CC(C)=C(C)C(=O)O5)[C@@H](O)C[C@@]4(O)[C@@H]3C[C@H]3O[C@]32C1 (stereo partly specified) [WITHANGULATIN H] | 3.7 µg/mL (≈ 6.92 µM) | 9.6 µg/mL (≈ 18 µM) | 9.2 µg/mL (≈ 17.2 µM) | – | – | – | – | – | – | – | – |
| C[C@@]12C[C@H]3OC(=O)[C@@H]1CO[C@]14O[C@]5([C@H]2C1=O)[C@@](O)(CC[C@H]1[C@H]4C[C@H]2O[C@]24CC=CC(=O)[C@]14C)C(=O)O[C@@]35C [PHYSALIN F] | – | 1 µg/mL (≈ 1.9 µM) | – | – | 1.1 µg/mL (≈ 2.09 µM) | 0.3 µg/mL (≈ 0.57 µM) | 1.1 µg/mL (≈ 2.09 µM) | 1.9 µg/mL (≈ 3.61 µM) | 1 µg/mL (≈ 1.9 µM) | 1.3 µg/mL (≈ 2.47 µM) | 0.9 µg/mL (≈ 1.71 µM) |
| CO[C@@H]1CC(=O)[C@]2(C)[C@H]3CC[C@@]4(O)C(=O)O[C@@]5(C)[C@H]6C[C@@]7(C)C8C(=O)[C@@](OC[C@H]7C(=O)O6)(O[C@]845)[C@@H]3C[C@H]3O[C@]32C1 [PHYSALIN U] | – | 15.9 µg/mL (≈ 28.5 µM) | – | – | 13.4 µg/mL (≈ 24 µM) | 8.2 µg/mL (≈ 14.7 µM) | 18.1 µg/mL (≈ 32.4 µM) | 20 µg/mL (≈ 35.8 µM) | 11.1 µg/mL (≈ 19.9 µM) | 16.3 µg/mL (≈ 29.2 µM) | 11.9 µg/mL (≈ 21.3 µM) |
